The source of these data is the array DNA melting data of Ke et al. (doi:10.1101/2024.01.08.574731).

The nature of data set [1]: folding enthalpy; higher = less favourable; fluorescence melt of hairpins on a sequencing array, two-state fit. Particulars: sodium 0.088 M. The essentials:
(§1)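 Cy3 fluorescence of library hairpins on a sequenced MiSeq flow cell, with annealed Cy3 and quencher oligos, was imaged in 50 mM Na-HEPES pH 8.0, 25 mM NaCl in 2.5 °C steps up to 60 °C. Signals were normalised to pre-quench Cy3 and to control variants. Melting temperature and folding enthalpy came from bootstrapped two-state fits, inverse-variance combined over four replicates. Fitted temperatures were raised by 9.35 °C to match UV melts.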

The nature of data set [2]: melting temperature; fluorescence melt of hairpins on a sequencing array, two-state fit, raised by 9.35 °C to match UV melts. The following applies: sodium 0.088 M. The essentials:
as §1

As for GTAGTGTCGAAAGACTAC (((..(((....)))))), the folding enthalpy in data set [1] was -15.1 kcal/mol. Moreover, in data set [2], the Tm was 33.3 °C.
The matching figures for GTAGTTGCGAAAGCATAC (((..(((....)))))): -10.9 kcal/mol and 31.1 °C.
Consider GTAGTTGGAAACAGTTAC (((..((....))..))), for which the folding enthalpy in data set [1] was -9.43 kcal/mol. Also, in data set [2], the Tm came out at 28.7 °C.
The like results for GTAGTTGGAAACGACTAC (((((.(....).))))) were, in that order, -26.4 kcal/mol and 45.8 °C.
The matching figures for GTATAACGAAAGTTTTAC (((.(((....))).))): -20.8 kcal/mol and 34.7 °C.
The like results for GTATAATCGAAAGATTAC (((..(((....)))))) were, in that order, -10.9 kcal/mol and 30 °C.
Consider GTATACCGAAAGGTTAC (((.(((....)))))), for which, in data set [1], the folding enthalpy is -17.4 kcal/mol. Besides, the Tm in data set [2] was found to be 40.1 °C.
The like results for GTATACGAAAGTAACTAC ((((((....)))..))) were, in that order, -19.9 kcal/mol and 26.4 °C.
On to GTATACGAAAGTAATAC ((((((....))).))), for which the folding enthalpy in data set [1] was -19.2 kcal/mol. Also, in data set [2], the Tm amounted to 35.5 °C.
Regarding GTATACGAAAGTATATAC ((((((....)))..))), in data set [1], the folding enthalpy was -14.4 kcal/mol. Moreover, in data set [2], the Tm was determined as 34.7 °C.
For the sequence GTATACGAAAGTATTAC ((((((....))).))), in data set [1], the folding enthalpy was -13.9 kcal/mol. For the same sequence, in data set [2], the Tm turned out to be 32.8 °C.
Consider GTATACGGAAACGCATAC ((((.((....)).)))), for which the folding enthalpy in data set [1] was -28.2 kcal/mol. In addition, the Tm in data set [2] was 37.3 °C.
As for GTATACGGAAACGTACAC ((.((((....)))).)), in data set [1], the folding enthalpy was -18.6 kcal/mol. Also, in data set [2], the Tm was 32.4 °C.
The like results for GTATACGGAAACGTGTAC (((.(((....))).))) were, in that order, -35.3 kcal/mol and 46.3 °C.
For GTATAGGGAAACCCATAC ((((.((....)).)))), the folding enthalpy in data set [1] was -16.1 kcal/mol. For the same sequence, the Tm in data set [2] was 31.8 °C.
The like results for GTATAGGGAAACCTATGC (.(((((....))))).) were, in that order, -22.2 kcal/mol and 38 °C.
In the case of GTATATGGAAACATATAC (((((((....))))))), the folding enthalpy in data set [1] was -42 kcal/mol. For the same sequence, the Tm in data set [2] was 47.9 °C.
Regarding GTATCCGAAAGGACTTAC ((((((....)))..))), the folding enthalpy in data set [1] is -11.4 kcal/mol. Further, the Tm in data set [2] came to 28.6 °C.
Consider GTATCCGAAAGGAGTAC ((((((....))).))), for which the folding enthalpy in data set [1] is -19.1 kcal/mol. In data set [2], the Tm amounted to 35.5 °C.
Turning to GTATCCGAAAGGATGTAC ((((((....)))..))), in data set [1], the folding enthalpy was -11.5 kcal/mol. For the same sequence, in data set [2], the Tm came out at 36.7 °C.
Consider GTATCCGAAAGGATTAC ((((((....))).))), for which the folding enthalpy in data set [1] was -13.7 kcal/mol. In addition, the Tm in data set [2] stood at 41 °C.
The matching figures for GTATCCGGAAACGGATGC (.(((((....))))).): -28.3 kcal/mol and 53 °C.
The matching figures for GTATCGGGAAACCAATAC ((((.((....)).)))): -24.6 kcal/mol and 30.3 °C.
The matching figures for GTATGACGAAAGTCCTAC (((.(((....))).))): -24.3 kcal/mol and 38.9 °C.
For GTATGACGAAAGTCTAC (((.(((....)))))), the folding enthalpy in data set [1] is -16.9 kcal/mol. The Tm in data set [2] came to 39 °C.
The matching figures for GTATGACGAAAGTCTTAC (((.(((....))).))): -24.7 kcal/mol and 47.2 °C.
In the case of GTATGAGCGAAAGCTTAC (((..(((....)))))), the folding enthalpy in data set [1] was -9.43 kcal/mol. For the same sequence, the Tm in data set [2] amounted to 30.1 °C.
As to GTATGAGGAAACTCATAC (((((((....))))))), the folding enthalpy in data set [1] was -36.9 kcal/mol. Besides, the Tm in data set [2] was 54.6 °C.
Consider GTATGCCCGAAAGGGTAC (((..(((....)))))), for which the folding enthalpy in data set [1] is -8.06 kcal/mol. Moreover, in data set [2], the Tm stood at 31.2 °C.
The matching figures for GTATGCCGAAAGGCCTAC (((.(((....))).))): -12.1 kcal/mol and 45.5 °C.
As to GTATGCGAAAGCAAATAC ((((((....)))..))), the folding enthalpy in data set [1] was -16.7 kcal/mol. Also, the Tm in data set [2] was 37.7 °C.
The matching figures for GTATGCGAAAGCAACTAC ((((((....)))..))): -11.6 kcal/mol and 36.2 °C.
On to GTATGCGAAAGCAGTAC ((((((....))).))), for which, in data set [1], the folding enthalpy is -17.7 kcal/mol. Moreover, the Tm in data set [2] was determined as 39.5 °C.
Consider GTATGCGAAAGCATGTAC ((((((....)))..))), for which the folding enthalpy in data set [1] is -10.6 kcal/mol. Further, the Tm in data set [2] worked out at 38 °C.
Consider GTATGGCCGAAAGGCTAC (((..(((....)))))), for which, in data set [1], the folding enthalpy is -7.75 kcal/mol. Further, the Tm in data set [2] worked out at 30 °C.
In the case of GTATGGCGAAAGCCCTAC (((.(((....))).))), the folding enthalpy in data set [1] is -18.4 kcal/mol. The Tm in data set [2] came to 37.8 °C.
Regarding GTATGGCGAAAGCCTAC (((.(((....)))))), the folding enthalpy in data set [1] was -13.2 kcal/mol. Also, the Tm in data set [2] turned out to be 46.6 °C.
The like results for GTATGGCGAAAGCCTTAC (((.(((....))).))) were, in that order, -22.8 kcal/mol and 48.2 °C.
The matching figures for GTATGGGGAAACCCGTAC (((.(((....))).))): -34.5 kcal/mol and 49.1 °C.
For GTATGGTCGAAAGACTAC (((..(((....)))))), in data set [1], the folding enthalpy was -15.5 kcal/mol. The Tm in data set [2] is 27.9 °C.
For GTATGTCCGAAAGGATAC (((..(((....)))))), in data set [1], the folding enthalpy is -16.3 kcal/mol. The Tm in data set [2] came out at 26.8 °C.
The like results for GTATGTCGAAAGACCTAC (((.(((....))).))) were, in that order, -19.2 kcal/mol and 39.6 °C.
The matching figures for GTATGTGAAAACATAC ((((((....)))))): -36.2 kcal/mol and 50.4 °C.
The matching figures for GTATGTGGAAACACATAC (((((((....))))))): -42.4 kcal/mol and 56 °C.
For the sequence GTATTAGGAAACTAGTAC (((.(((....))).))), the folding enthalpy in data set [1] was -16.2 kcal/mol. In addition, the Tm in data set [2] was found to be 29 °C.
The matching figures for GTATTCGAAAGAACTAC ((((((....))).))): -9.16 kcal/mol and 22.4 °C.
On to GTATTCGAAAGAATCTAC ((((((....)))..))), for which the folding enthalpy in data set [1] was -10.7 kcal/mol. In data set [2], the Tm was determined as 33.3 °C.
Turning to GTATTCGGAAACGAATAC (((((((....))))))), the folding enthalpy in data set [1] is -48.2 kcal/mol. In data set [2], the Tm was found to be 56.8 °C.
Regarding GTATTCTCGAAAGAGTAC (((..(((....)))))), in data set [1], the folding enthalpy was -7.69 kcal/mol. In addition, the Tm in data set [2] stood at 22.9 °C.
As to GTATTGCCGAAAGGCTAC (((..(((....)))))), the folding enthalpy in data set [1] was -3.24 kcal/mol. Moreover, in data set [2], the Tm was found to be 50 °C.
For the sequence GTATTGCGAAAGCACTAC (((.(((....))).))), the folding enthalpy in data set [1] is -21.5 kcal/mol. Further, in data set [2], the Tm was determined as 39.4 °C.
The matching figures for GTATTGGCGAAAGCCTAC (((..(((....)))))): -3.67 kcal/mol and 41.5 °C.
The like results for GTATTGTCGAAAGACTAC (((..(((....)))))) were, in that order, -11.4 kcal/mol and 28.5 °C.
Turning to GTCAAAGCGAAAGCTGAC (((..(((....)))))), in data set [1], the folding enthalpy is -21.2 kcal/mol. In data set [2], the Tm was found to be 48.1 °C.
The like results for GTCAAAGGAAACTTTGGC (.(((((....))))).) were, in that order, -29.9 kcal/mol and 44.5 °C.
The matching figures for GTCAACCGAAAGGTGAC (((.(((....)))))): -24.4 kcal/mol and 55.7 °C.
The like results for GTCAACGAAAGTTAAGAC ((((((....)))..))) were, in that order, -19.2 kcal/mol and 31.3 °C.
As for GTCAACGAAAGTTCCGAC ((((((....)))..))), the folding enthalpy in data set [1] was -9.76 kcal/mol. For the same sequence, the Tm in data set [2] was determined as 20.9 °C.
The matching figures for GTCAACGAAAGTTCGAC ((((((....))).))): -25.7 kcal/mol and 38.4 °C.
The like results for GTCAACGGAAACGCTGAC ((((.((....)).)))) were, in that order, -35.8 kcal/mol and 46.4 °C.
As to GTCAAGACGAAAGTCGAC (((..(((....)))))), the folding enthalpy in data set [1] was -13.7 kcal/mol. Further, the Tm in data set [2] turned out to be 43.9 °C.
The like results for GTCAAGCGAAAGCTGGAC (((.(((....))).))) were, in that order, -29.4 kcal/mol and 62.4 °C.
The like results for GTCAATCGAAAGATGGAC (((.(((....))).))) were, in that order, -25.5 kcal/mol and 49.2 °C.
GTCAATGAAAATTGAC ((((((....)))))): the folding enthalpy in data set [1] is -31.7 kcal/mol. Also, the Tm in data set [2] was found to be 50.8 °C.
The matching figures for GTCACACCGAAAGGTGAC (((..(((....)))))): -10.9 kcal/mol and 41.1 °C.
The matching figures for GTCACACGAAAGTGCGAC (((.(((....))).))): -35.4 kcal/mol and 55.6 °C.
The matching figures for GTCACAGAAATGTGAC ((((((....)))))): -35.2 kcal/mol and 56.8 °C.
On to GTCACAGGAAACCGTGAC (((((.(....).))))), for which the folding enthalpy in data set [1] is -30.3 kcal/mol. For the same sequence, the Tm in data set [2] stood at 49.1 °C.
For GTCACAGGAAACTATGAC ((((.((....)).)))), the folding enthalpy in data set [1] was -20.1 kcal/mol. Besides, the Tm in data set [2] was 32 °C.
Regarding GTCACAGGAAACTGTGGC (.(((((....))))).), the folding enthalpy in data set [1] is -32.8 kcal/mol. Besides, the Tm in data set [2] was 52.5 °C.
As to GTCACCGAAAGGTTGGAC ((((((....)))..))), in data set [1], the folding enthalpy was -14.8 kcal/mol. Also, the Tm in data set [2] came to 31.1 °C.
The matching figures for GTCACCGCGAAAGCGGAC (((..(((....)))))): -5.92 kcal/mol and 26.5 °C.
The like results for GTCACCGGAAACGACGAC (((..((....))..))) were, in that order, -24.7 kcal/mol and 31.1 °C.
